{"data": "Assay results gathered from unrelated publications", "target": "Serine/threonine-protein kinase ICK (CILK1, Homo sapiens, UniProt Q9UPZ9)", "Residues used in one study (Q9UPZ9 1-632)": "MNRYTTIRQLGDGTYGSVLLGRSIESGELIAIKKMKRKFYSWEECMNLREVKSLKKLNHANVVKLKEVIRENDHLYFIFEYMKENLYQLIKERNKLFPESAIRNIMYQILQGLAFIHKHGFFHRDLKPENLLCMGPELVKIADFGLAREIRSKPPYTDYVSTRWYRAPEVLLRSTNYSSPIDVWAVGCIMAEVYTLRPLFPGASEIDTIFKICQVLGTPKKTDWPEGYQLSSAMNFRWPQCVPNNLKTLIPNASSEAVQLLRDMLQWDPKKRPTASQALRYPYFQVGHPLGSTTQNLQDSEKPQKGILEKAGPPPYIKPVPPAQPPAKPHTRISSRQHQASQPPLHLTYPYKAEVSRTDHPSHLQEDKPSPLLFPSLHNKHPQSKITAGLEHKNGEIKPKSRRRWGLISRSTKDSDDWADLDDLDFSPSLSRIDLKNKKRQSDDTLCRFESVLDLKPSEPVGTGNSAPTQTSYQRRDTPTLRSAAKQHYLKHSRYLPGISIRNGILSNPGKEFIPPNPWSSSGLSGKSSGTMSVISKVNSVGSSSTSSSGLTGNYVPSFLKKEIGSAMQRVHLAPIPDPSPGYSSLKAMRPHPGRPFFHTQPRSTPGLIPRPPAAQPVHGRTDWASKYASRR", "note": "Each line is one published result; the experiments were not run side by side."}
{"SMILES": "Cc1cnc(Nc2ccc(C(=O)N3CCC(N4CCCC4)CC3)cc2)nc1-c1cc2ccccc2s1", "assay": "binding, competition with immobilised ligand", "conditions": "1 µM", "remaining binding [%]": 64}
{"SMILES": "CC1CCCN1c1nccc(-c2cnn3ncccc23)n1 (stereo not drawn)", "assay": "binding", "conditions": "1 µM", "remaining binding [%]": 100}
{"SMILES": "FC(F)(F)Oc1cccc(-c2cnc3ccc(-c4ccncc4)nn23)c1", "assay": "cell-free assay, competition with immobilised ligand", "conditions": "5 µM", "remaining binding [%]": 4.5}
{"SMILES": "C[C@@H](c1ccc(-n2cnc3c(N)ncnc32)cc1)N1CCc2nn(C)c(Cc3ccccc3)c2C1=O", "assay": "binding, competition with immobilised ligand", "conditions": "0.1 µM", "remaining binding [%]": 48}
{"SMILES": "O=C(c1ccc(Nc2nccc(-c3cc4ccccc4s3)n2)cc1)N1CCC(N2CCCC2)CC1", "assay": "binding, competition with immobilised ligand", "conditions": "1 µM", "remaining binding [%]": 74}
{"SMILES": "Nc1ncc2c(n1)-c1c([nH]c3ccc(C#CC4CC4)cc13)CCCC2", "assay": "binding, competition with immobilised ligand", "conditions": "1 µM", "remaining binding [%]": 98}
{"SMILES": "COc1cnc(Nc2cccc(S(N)(=O)=O)c2)nc1N1CCN(c2ccccc2)C(=O)C1", "assay": "binding, competition with immobilised ligand", "conditions": "1 µM", "remaining binding [%]": 75}
{"SMILES": "C[C@H]1CCN(c2nccc(-c3cnn4ncccc34)n2)C1", "assay": "binding", "conditions": "1 µM", "remaining binding [%]": 64}
{"SMILES": "CN([C@@H]1CCc2c(CC(=O)O)c3ccccc3n2C1)S(=O)(=O)c1ccc(F)cc1", "assay": "cell-free assay, competition with immobilised ligand", "conditions": "1 µM", "remaining binding [%]": 100}
{"SMILES": "O=C(Nc1c[nH]nc1C(=O)NC1CCNCC1)c1cc(F)cc(F)c1", "assay": "binding, competition with immobilised ligand", "conditions": "1 µM", "remaining binding [%]": 84}
{"SMILES": "CN(C)c1nccc(-c2cnc3ncccn23)n1", "assay": "binding", "conditions": "1 µM", "remaining binding [%]": 81}
{"SMILES": "CNC(=O)Nc1ccc2c(c1)[C@@]1(CC2)OC(=O)N(CC(=O)N(Cc2ccc(F)cc2)[C@@H](C)C(F)(F)F)C1=O", "assay": "binding, competition with immobilised ligand", "conditions": "1 µM", "remaining binding [%]": 67}
{"SMILES": "N[C@H]1CCN(c2nccc(-c3cnn4ncccc34)n2)C1", "assay": "binding", "conditions": "1 µM", "remaining binding [%]": 100}
{"SMILES": "C[C@@]1(Cc2ccc(C#N)cc2)C(=O)N(c2cc(Cl)cc(Cl)c2)c2ncc(C(=O)NC3(c4nc(C5CCC5)no4)CC3)n21", "assay": "cell-free assay, competition with immobilised ligand", "conditions": "1 µM", "remaining binding [%]": 100}
{"SMILES": "O=C(c1ccc(Nc2ncc(Cl)c(-c3ccc(Cl)s3)n2)cc1)N1CCC(N2CCCC2)CC1", "assay": "binding, competition with immobilised ligand", "conditions": "1 µM", "remaining binding [%]": 32}
{"SMILES": "Cc1c(NC(=O)c2cc(C(N)=O)nc3cc(F)ccc23)c(C(F)(F)F)nn1Cc1ccc(C(C)(C)C)cc1", "assay": "cell-free assay, competition with immobilised ligand", "conditions": "1 µM", "remaining binding [%]": 61}
{"SMILES": "CN(C)c1nccc(-c2cnn3ncccc23)n1", "assay": "binding", "conditions": "1 µM", "remaining binding [%]": 91}
{"SMILES": "CNCc1ccccc1-c1csc([C@H](C)Nc2nc(C)nc3cc(OC)c(OC)cc23)c1", "assay": "cell-free assay, competition with immobilised ligand", "conditions": "1 µM", "remaining binding [%]": 86}
{"SMILES": "c1cnn2ncc(-c3ccnc(N4CCC45COC5)n3)c2c1", "assay": "binding", "conditions": "1 µM", "remaining binding [%]": 69}
{"SMILES": "CCN1CCN(Cc2ccc(C(=O)Nc3ccc(C)c(Oc4ccc5c(c4)CC(=O)N5)c3)cc2C(F)(F)F)CC1", "assay": "binding, competition with immobilised ligand", "conditions": "1 µM", "remaining binding [%]": 100}
{"SMILES": "CN(C)C(=O)Cn1cc(-c2nc([C@@](C)(c3ccc(-c4cnc(N)nc4)cc3)C3CC3)no2)cn1", "assay": "binding, competition with immobilised ligand", "conditions": "1 µM", "remaining binding [%]": 100}
